# Reference: ChEMBL document CHEMBL3621107, “Ring fusion strategy for synthesis and lead optimization of sulfur-substituted anthra[1,2-c][1,2,5]thiadiazole-6,11-dione derivatives as promising scaffold of antitumor agents” (Eur J Med Chem, 2015)
# Tests used:
# Assay type in all cases: functional
# [1] = Cytotoxicity against human Hs578T cells after 48 hrs by SRB assay; details: Hs-578T
# Outline: (§1)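 NCI-60 human tumour cell panel screen, second stage, run by the NCI Developmental Therapeutics Program. Compounds were tested at five concentrations (0.01, 0.1, 1, 10 and 100 μM). Percentage growth was plotted against log10 concentration for each cell line. GI50, TGI and LC50 were taken from these dose-response curves.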
# HOP-62 = experiment: Cytotoxicity against human HOP62 cells after 48 hrs by SRB assay; details: HOP-62, 48 h; outline: as §1
# PC-3 = experiment: Cytotoxicity against human PC3 cells after 48 hrs by SRB assay; details: PC-3, 48 h
# Outline: (§2)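 Second-stage NCI-60 panel run by the NCI Developmental Therapeutics Program, covering nine tumour subpanels. Five concentrations were tested: 0.01, 0.1, 1, 10 and 100 μM. Percentage growth at each level was plotted against log10 drug concentration. GI50, TGI and LC50 were read from these dose-response curves. Subpanel MID values were divided into the full-panel MID to give selectivity ratios.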
# HCC 2998 = experiment: Cytotoxicity against human HCC2998 cells after 48 hrs by SRB assay; details: HCC 2998, 48 h; outline: as §1
# SR = experiment: Cytotoxicity against human SR cells after 48 hrs by SRB assay
# Outline: (§3)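 NCI-60 five-dose study run by NCI DTP at 0.01, 0.1, 1, 10 and 100 µM. Percentage growth at each level was plotted against log10 concentration for each line, and GI50, TGI and LC50 were read from the dose-response curves.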
# NCI-H522 = experiment: Cytotoxicity against human NCI-H522 cells after 48 hrs by SRB assay; details: NCI-H522, 48 h; outline: as §2
# SNB-75 = experiment: Cytotoxicity against human SNB75 cells after 48 hrs by SRB assay; details: SNB-75, 48 h; outline: as §3
# NCI-H226 = experiment: Cytotoxicity against human NCI-H226 cells after 48 hrs by SRB assay; details: NCI-H226, 48 h; outline: as §2
# 786-0 = experiment: Cytotoxicity against human 786-0 cells after 48 hrs by SRB assay; details: 786-0, 48 h; outline: as §1
# A549 = experiment: Cytotoxicity against human A549 cells after 48 hrs by SRB assay; details: A549, 48 h; outline: as §1
# UO-31 = experiment: Cytotoxicity against human UO31 cells after 48 hrs by SRB assay; details: UO-31, 48 h; outline: as §3
# DU-145 = experiment: Cytotoxicity against human DU145 cells after 48 hrs by SRB assay; details: DU-145, 48 h; outline: as §1
# NCI-H23 = experiment: Cytotoxicity against human NCI-H23 cells after 48 hrs by SRB assay; details: NCI-H23, 48 h; outline: as §2
# SN12C = experiment: Cytotoxicity against human SN12C cells after 48 hrs by SRB assay; outline: as §2
# RPMI-8226 = experiment: Cytotoxicity against human RPMI8226 cells after 48 hrs by SRB assay; details: RPMI-8226, 48 h; outline: as §2
# HT-29 = experiment: Cytotoxicity against human HT-29 cells after 48 hrs by SRB assay; details: HT-29, 48 h; outline: as §1
# A498 = experiment: Cytotoxicity against human A498 cells after 48 hrs by SRB assay; details: A498, 48 h; outline: as §1
# RXF 393 = experiment: Cytotoxicity against human RXF393 cells after 48 hrs by SRB assay; details: RXF 393, 48 h; outline: as §2
# U-251 = experiment: Cytotoxicity against human U251 cells after 48 hrs by SRB assay; details: U-251, 48 h; outline: as §3
# [2] = Cytotoxicity against human melanoma cells assessed as growth inhibition after 48 hrs by SRB assay; details: Melanoma cell
# Outline: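 Values come from the NCI-60 five-dose panel (0.01–100 µM). The subpanel MID is the mean GI50 over the lines of that tumour subpanel. The selectivity ratio is the full-panel MID divided by the subpanel MID; 3–6 is rated moderate and >6 high.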
# KM12 = experiment: Cytotoxicity against human KM12 cells after 48 hrs by SRB assay; details: KM12, 48 h; outline: as §1
# ACHN = experiment: Cytotoxicity against human ACHN cells after 48 hrs by SRB assay; outline: as §1
# MCF7 = experiment: Cytotoxicity against human MCF7 cells after 48 hrs by SRB assay; details: MCF7, 48 h; outline: as §1
# LOX IMVI = experiment: Cytotoxicity against human LOXIMVI cells after 48 hrs by SRB assay; outline: as §1
# Malme-3M = experiment: Cytotoxicity against human MALME-3M cells after 48 hrs by SRB assay; outline: as §1
# SF-295 = experiment: Cytotoxicity against human SF295 cells after 48 hrs by SRB assay; details: SF-295, 48 h; outline: as §2
# K562 = experiment: Cytotoxicity against human K562 cells after 48 hrs by SRB assay; details: K562, 48 h; outline: as §1
# [3] = Cytotoxicity against human CNS cancer cells assessed as growth inhibition after 48 hrs by SRB assay; details: Cancer cell lines
# Outline: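 NCI-60 five-dose data (0.01–100 μM) were grouped by tumour subpanel. A subpanel mean (MID) of GI50 was computed for the CNS cancer lines. A selectivity ratio was obtained as full-panel MID divided by subpanel MID: 3–6 counts as moderate, >6 as high.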
# SK-OV-3 = experiment: Cytotoxicity against human SKOV3 cells after 48 hrs by SRB assay; details: SK-OV-3, 48 h; outline: as §2
# [4] = read-out: LC50 (the source's name)
structure (smiles),measurement,setting,value
O=C1c2ccccc2C(=O)c2c1cc(Sc1ccccc1Br)c1nsnc21,GI50,[1],17.8 µM
same,LC50,[1],> 50 µM
same,TGI,[1],> 50 µM
same,GI50,HOP-62,13.3 µM
same,LC50,HOP-62,> 50 µM
same,TGI,HOP-62,30.4 µM
same,GI50,PC-3,14.8 µM
same,LC50 (concentration killing 50% of cells),PC-3,> 50 µM
same,TGI,PC-3,> 50 µM
same,GI50,HCC 2998,> 50 µM
same,LC50,HCC 2998,> 50 µM
same,TGI,HCC 2998,> 50 µM
same,GI50,SR,17 µM
same,LC50,SR,> 50 µM
same,TGI,SR,> 50 µM
same,GI50,NCI-H522,14.9 µM
same,LC50 (concentration giving 50% net cell kill),NCI-H522,> 50 µM
same,TGI,NCI-H522,> 50 µM
same,GI50,SNB-75,14.9 µM
same,LC50 (concentration killing 50% of cells),SNB-75,> 50 µM
same,TGI,SNB-75,> 50 µM
same,GI50,NCI-H226,19.4 µM
same,LC50 (concentration killing 50% of starting cells),NCI-H226,> 50 µM
same,TGI,NCI-H226,> 50 µM
same,GI50,786-0,11.2 µM
same,LC50 (concentration killing 50% of cells),786-0,> 50 µM
same,TGI,786-0,29.7 µM
same,GI50,A549,> 50 µM
same,LC50 (concentration killing 50% of cells),A549,> 50 µM
same,TGI,A549,> 50 µM
same,GI50,UO-31,14.9 µM
same,LC50,UO-31,> 50 µM
same,TGI,UO-31,> 50 µM
same,GI50,DU-145,21.5 µM
same,LC50,DU-145,> 50 µM
same,TGI,DU-145,> 50 µM
same,GI50,NCI-H23,13.5 µM
same,LC50,NCI-H23,> 50 µM
same,TGI,NCI-H23,> 50 µM
same,GI50,SN12C,10.5 µM
same,TGI,SN12C,39.7 µM
same,CC50,SN12C; [4],> 50 µM
same,GI50,RPMI-8226,11.3 µM
same,LC50,RPMI-8226,> 50 µM
same,TGI,RPMI-8226,> 50 µM
same,GI50,HT-29,> 50 µM
same,LC50,HT-29,> 50 µM
same,TGI,HT-29,> 50 µM
same,GI50,A498,10.7 µM
same,LC50 (concentration killing 50% of cells),A498,> 50 µM
same,TGI,A498,> 50 µM
same,GI50,RXF 393,9.14 µM
same,LC50 (concentration killing 50% of cells),RXF 393,42.2 µM
same,TGI,RXF 393,19.6 µM
same,GI50,U-251,10.9 µM
same,LC50,U-251,> 50 µM
same,TGI,U-251,31.7 µM
same,GI50,[2],12.9 µM
same,GI50,KM12,41.9 µM
same,LC50 (concentration killing 50% of cells),KM12,> 50 µM
same,TGI,KM12,> 50 µM
same,GI50,ACHN,12.8 µM
same,LC50,ACHN,> 50 µM
same,TGI,ACHN,32.5 µM
same,GI50,MCF7,7.28 µM
same,LC50 (concentration killing 50% of cells),MCF7,37.8 µM
same,TGI,MCF7,16.6 µM
same,GI50,LOX IMVI,12.6 µM
same,TGI,LOX IMVI,> 50 µM
same,CC50,LOX IMVI; [4],> 50 µM
same,GI50,Malme-3M,16.8 µM
same,LC50,Malme-3M,> 50 µM
same,TGI,Malme-3M,40.2 µM
same,GI50,SF-295,40.6 µM
same,LC50,SF-295,> 50 µM
same,TGI,SF-295,> 50 µM
same,GI50,K562,18.5 µM
same,LC50,K562,> 50 µM
same,TGI,K562,> 50 µM
same,GI50,[3],21.8 µM
same,GI50,SK-OV-3,21 µM
same,LC50,SK-OV-3,> 50 µM
same,TGI,SK-OV-3,> 50 µM
